Data set [1] addresses T1, Polyunsaturated fatty acid 5-lipoxygenase (Rattus norvegicus, UniProt P12527).
T1 sequence (P12527 whole entry): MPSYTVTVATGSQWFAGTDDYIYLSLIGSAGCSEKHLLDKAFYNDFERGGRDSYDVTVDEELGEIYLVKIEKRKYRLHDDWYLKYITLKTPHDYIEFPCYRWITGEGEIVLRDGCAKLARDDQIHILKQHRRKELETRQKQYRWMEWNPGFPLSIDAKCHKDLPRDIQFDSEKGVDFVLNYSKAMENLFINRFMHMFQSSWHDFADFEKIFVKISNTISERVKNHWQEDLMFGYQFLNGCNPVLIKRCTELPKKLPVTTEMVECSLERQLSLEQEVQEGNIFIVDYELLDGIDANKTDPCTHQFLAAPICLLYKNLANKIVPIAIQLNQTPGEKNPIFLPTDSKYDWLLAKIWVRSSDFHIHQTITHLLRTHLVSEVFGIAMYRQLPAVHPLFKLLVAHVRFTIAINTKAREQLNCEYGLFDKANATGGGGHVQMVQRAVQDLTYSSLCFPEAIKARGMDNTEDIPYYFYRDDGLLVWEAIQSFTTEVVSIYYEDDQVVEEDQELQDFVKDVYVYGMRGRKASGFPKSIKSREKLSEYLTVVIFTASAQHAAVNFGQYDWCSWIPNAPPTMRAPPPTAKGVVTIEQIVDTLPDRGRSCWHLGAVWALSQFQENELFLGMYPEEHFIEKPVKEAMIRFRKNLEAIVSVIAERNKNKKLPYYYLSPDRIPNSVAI
Briefly: Inhibitory activity against 5-lipoxygenase of RBL-1 cell line. Format: cell-based.

Data set [2] concerns Mus musculus. Kind of data set: In vivo inhibitory activity against phorbol myristyl acetate (PMA) ear edema at a dose of 100 ug/ear. The format is functional. The procedure, abridged:
(§1)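 Mouse ear edema, topical: inflammation induced by PMA, A23187 or arachidonic acid on one ear, with the unchallenged ear as control. Mice were killed by cervical dislocation at set times after challenge, and 6 mm punches were weighed. Edema = challenged minus unchallenged punch weight. Percent inhibition = [(C−T)/C]×100 at 100 μg/ear. Duplicate separate experiments, 10 animals per group. Student's t test.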

Data set [3] concerns Mus musculus. Kind of data set: (§2) In vivo inhibitory activity against arachidonic acid(AA) ear edema at a dose of 100 ug/ear. The format is functional. The procedure, abridged:
(§3)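 Topical mouse ear edema test at 100 µg/ear; the inflammogen is applied to one ear and the unchallenged ear serves as control. Mice are killed by cervical dislocation at set times, and 6 mm biopsy punches from each ear are weighed. Edema is the challenged-minus-unchallenged weight. Percent inhibition is [(C−T)/C]×100. Duplicate separate experiments, 10 animals per group; averages of two or more determinations.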

The target in a further data set is T2, Cyclooxygenase (Bos taurus, UniProt O62664+O62698).
T2 sequence (O62664 whole entry): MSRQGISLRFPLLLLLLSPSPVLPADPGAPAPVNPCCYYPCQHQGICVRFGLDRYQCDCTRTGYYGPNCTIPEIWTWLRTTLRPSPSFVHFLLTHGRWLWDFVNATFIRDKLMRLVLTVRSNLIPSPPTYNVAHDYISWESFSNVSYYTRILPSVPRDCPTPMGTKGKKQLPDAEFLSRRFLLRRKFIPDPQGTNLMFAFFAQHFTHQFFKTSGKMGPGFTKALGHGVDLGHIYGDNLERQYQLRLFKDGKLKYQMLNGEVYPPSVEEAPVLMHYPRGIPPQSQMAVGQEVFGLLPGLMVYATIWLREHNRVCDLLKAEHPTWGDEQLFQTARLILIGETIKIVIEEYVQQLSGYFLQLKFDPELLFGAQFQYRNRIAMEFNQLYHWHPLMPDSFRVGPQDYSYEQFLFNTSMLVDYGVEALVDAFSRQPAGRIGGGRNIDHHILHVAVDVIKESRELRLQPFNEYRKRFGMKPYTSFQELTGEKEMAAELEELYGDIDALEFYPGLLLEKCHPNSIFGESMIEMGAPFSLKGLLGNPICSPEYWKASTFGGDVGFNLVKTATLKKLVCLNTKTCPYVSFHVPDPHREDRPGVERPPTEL
T2 sequence (O62698 whole entry): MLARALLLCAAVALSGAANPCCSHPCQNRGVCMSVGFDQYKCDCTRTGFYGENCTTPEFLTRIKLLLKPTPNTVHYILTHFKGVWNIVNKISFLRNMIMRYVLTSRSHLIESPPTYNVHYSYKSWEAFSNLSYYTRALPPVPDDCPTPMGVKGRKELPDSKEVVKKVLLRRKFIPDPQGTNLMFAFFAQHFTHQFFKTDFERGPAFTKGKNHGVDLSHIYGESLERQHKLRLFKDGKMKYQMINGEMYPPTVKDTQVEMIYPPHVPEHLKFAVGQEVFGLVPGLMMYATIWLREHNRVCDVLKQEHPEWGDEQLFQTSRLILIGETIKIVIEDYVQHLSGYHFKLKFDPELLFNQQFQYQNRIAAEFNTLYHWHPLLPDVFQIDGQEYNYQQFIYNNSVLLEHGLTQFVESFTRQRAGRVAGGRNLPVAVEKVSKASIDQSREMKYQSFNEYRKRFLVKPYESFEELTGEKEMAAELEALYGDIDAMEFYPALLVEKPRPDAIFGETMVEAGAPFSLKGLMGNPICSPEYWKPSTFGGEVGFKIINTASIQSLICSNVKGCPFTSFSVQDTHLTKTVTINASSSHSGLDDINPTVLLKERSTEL
Briefly: Inhibitory activity against Prostaglandin G/H synthase (bovine seminal vesicles). The format is protein assay.

Data set [4] concerns Mus musculus. Briefly: (§4) In vivo inhibitory activity against A-23187 ear edema at a dose of 100 ug/ear. Format: functional. The procedure, abridged: as §3
Data set [5] can be described thus: Partition coefficient (logP). The format is physicochemical. The note with it: octanol/water. The procedure, abridged: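 log P estimated from reversed-phase HPLC retention time. Calibration curve built from shake-flask octanol/water log P values of eight pyridines. Log RT vs log P was linear.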
Data set [6] deals with Mus musculus. Described as §4. The format is functional. The method, boiled down:
as §1
This is another data set of the same source.

In data set [7] the test system is Mus musculus. Kind of data set: In vivo inhibitory activity in a phorbol myristyl acetate (PMA) ear edema model at a dose of 100 ug/ear. Format: functional. The procedure, abridged: as §1
Data set [8] deals with Mus musculus. Described as §2. The format is functional. The procedure, abridged: as §1
The source holds these as a separate data set.

Turning to `CC(=O)N1CCN(c2ccc(OCC3COC(Cn4ccnc4)(c4ccc(Cl)cc4Cl)O3)cc2)CC1` (centres undefined) [KETOCONAZOLE], the IC50 (in general, the concentration at which inhibition is half-maximal) in [1] was more than 25 µM; at Cyclooxygenase it was more than 750 µM. The molecule further came in with an ED50 in the data set with Mus musculus [2] of 34 ug ear-1. In addition, the Inhibition (commonly how much of the control response was suppressed) in the data set with Mus musculus [3] worked out at 10%; in the data set with Mus musculus [4] it was 8%.

Take `Cc1ccc(C(O)(Cn2ccnc2)c2ccc(-c3ccncc3)cc2)cc1` (centres undefined): the IC50 in [1] is more than 25 µM; at Cyclooxygenase, more than 750 µM. In addition, the logP (usually a log measure of how a compound divides between an organic and an aqueous phase) in [5] was 3.13. In addition, the ED50 in the data set on Mus musculus [6] worked out at 13 ug ear-1; in the data set with Mus musculus [2] it was 13.2 ug ear-1. In addition, the Inhibition was 16% with Mus musculus [3] and 62% in the data set on Mus musculus [7].

`OC(Cn1ccnc1)(c1ccc(F)cc1)c1ccc(-c2ccncc2)cc1` (centres undefined): the IC50 in data set [1] is more than 25 µM; at Cyclooxygenase it was more than 750 µM. The same molecule came in with a lipophilicity (logP) in [5] of 2.47. In addition, the ED50 in the data set with Mus musculus [6] came out at 21 ug ear-1; in the data set with Mus musculus [8], 543 ug ear-1; with Mus musculus [2] it was 4.6 ug ear-1. Moreover, the Inhibition in the data set with Mus musculus [7] was 72%.

Source of the values: ChEMBL document CHEMBL1125533, “Novel 1-(pyridylphenyl)-1-phenyl-2-imidazolylethanols with topical antiinflammatory activity” (J Med Chem, 1992).
